High-throughput results deposited in PubChem BioAssay by Broad Institute.
T cruzi growth-1 – T. cruzi intracellular proliferation inhibitors, primary screen, cell-based, beta-gal Tulahuen parasites, NIH3T3 host, luminescence; 77,000 tested, 5.9% active; AID 624255, 2012; T. cruzi beta-gal in NIH3T3, GalScreen luminescence, 90 h; inhibition, % at 8.34 µM;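 active = mean inhibition above about 93%, with at least 55% of replicates each passing it, limit read from the data, passing the limit was not always enough; inconclusive = only one of those two conditions holds; inactive = neither condition holds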
KDM4C inh – inhibitors of GASC-1 (KDM4C) histone demethylase, primary screen, biochemical, single concentration HTS. GST-KDM4C 2-372, H3K9me3 peptide, LANCE TR-FRET. inhibition, % at 12.5 µM. 96,000 tested, 0.15% active. AID 720574, 2013;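 active = mean replicate inhibition above about 25%, with at least 55% of replicates also reaching it, limit read from the data, passing the limit was not always enough; inconclusive = only one of those two conditions met; inactive = neither condition met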
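Test system: N-terminal GST-fused human GASC-1 (KDM4C) fragment, residues 2-372; quantity: GASC-1 enzyme at 10 nM final in reaction; dosing: single dose; schedule: 30 min demethylation and 1 h detection at room temperature; signal: LANCE TR-FRET, excitation 340 nm, emissions 618 and 671 nm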
IDH1 R132H inh – inhibitors of IDH1 R132H reductase, primary screen, biochemical, plate reader, single point. diaphorase/resazurin fluorescence, 60 min. inhibition, % at 10 µM. Isocitrate dehydrogenase [NADP] cytoplasmic (Homo sapiens), O75874. 70,000 tested, 0.18% active. AID 624101, 2012; in the data active = inhibition above about 34%; inconclusive = no clear call, values can overlap the other calls; inactive = below about 11%
Target sequence (O75874 whole entry R132H): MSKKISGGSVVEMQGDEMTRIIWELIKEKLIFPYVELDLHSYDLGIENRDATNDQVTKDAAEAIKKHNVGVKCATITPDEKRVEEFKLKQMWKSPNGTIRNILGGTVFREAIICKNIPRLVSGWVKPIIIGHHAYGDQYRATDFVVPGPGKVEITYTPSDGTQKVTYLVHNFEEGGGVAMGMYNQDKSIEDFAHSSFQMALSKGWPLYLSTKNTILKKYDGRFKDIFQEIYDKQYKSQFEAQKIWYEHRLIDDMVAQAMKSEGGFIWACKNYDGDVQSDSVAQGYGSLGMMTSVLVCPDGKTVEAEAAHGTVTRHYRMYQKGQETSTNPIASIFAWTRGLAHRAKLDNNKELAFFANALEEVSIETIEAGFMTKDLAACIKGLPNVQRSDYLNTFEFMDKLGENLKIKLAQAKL
T cruzi growth-2 – T. cruzi intracellular proliferation inhibitors, confirmation, cell-based, NIH3T3 host, beta-gal parasite, luminescence, cherry-pick. inhibition, % at 8.35 µM. 5,600 tested, 72% active. AID 651739, 2012. T. cruzi beta-gal in NIH3T3, GalScreen luminescence, 90 h. shares compounds with T cruzi growth-1;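 active = mean replicate inhibition above about 95% and at least 55% of replicates individually reaching it, limit read from the data; inconclusive = only one of the two criteria is met; inactive = neither criterion is met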
T cruzi growth-3 – inhibitors of intracellular T. cruzi replication, confirmation, NIH3T3 host cells, beta-gal parasites, cherry-pick, set 2 | 5,600 tested, 21% active | inhibition, % at 2.09 µM | T. cruzi beta-gal in NIH3T3, GalScreen luminescence, 90 h | AID 651740, 2012 | shares compounds with T cruzi growth-1;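 active = mean inhibition above about 95%, with at least 55% of replicates also reaching it, limit read from the data; inconclusive = meets just one of the two conditions; inactive = meets neither condition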
3T3 cytotox – cytotoxicity in mouse NIH/3T3 fibroblasts, confirmation, cytotoxicity control for T. cruzi proliferation inhibitor project, cell-based, cherry-pick, single point; 5,600 tested, 14% active; cytotoxicity (signal decrease), % at 8.35 µM; shares compounds with T cruzi growth-1; NIH/3T3 viability, CellTiter-Glo ATP luminescence, 90 h;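 active = mean signal decrease across replicates above about 35% based on untreated-well scatter, with enough replicates individually passing, limit read from the data; inconclusive = no rule stated though some were filed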
3T3 cytotox 2 – NIH/3T3 fibroblast cytotoxicity, confirmation, cytotoxicity control, cell-based, cherry-pick, single point, set 2. shares compounds with T cruzi growth-1. inhibition, % at 24.9 µM. NIH/3T3 viability, CellTiter-Glo ATP luminescence, 90 h. 5,600 tested, 56% active;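 active = mean loss of cell viability signal at or above a set limit, and enough replicates individually reaching it; inconclusive = meets only the mean limit or only the replicate share; inactive = meets neither condition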
Numbers stand for hits; i = inactive; ? = inconclusive; nt = not tested or not shown; + = active, no number. This excerpt belongs to a sample that is enriched for hits.

SMILES	T cruzi growth-1	KDM4C inh	IDH1 R132H inh	T cruzi growth-2	T cruzi growth-3	3T3 cytotox	3T3 cytotox 2
COc1ccc(CN(C)C[C@@H]2Oc3c(NS(=O)(=O)c4ccc(Cl)cc4)cccc3C(=O)N([C@@H](C)CO)C[C@@H]2C)cc1	i	i	i	nt	nt	nt	nt
Cc1noc(C)c1S(=O)(=O)N(C)C[C@H]1OCCCC[C@H](C)Oc2ccc(NS(=O)(=O)c3ccc(Cl)cc3)cc2C(=O)N([C@@H](C)CO)C[C@@H]1C	i	i	nt	nt	nt	nt	nt
C[C@@H]1CN([C@H](C)CO)C(=O)c2cc(C#CCc3ccccc3)cnc2O[C@@H]1CN(C)C(=O)C1CCCCC1	i	i	nt	nt	nt	nt	nt
C[C@H](CO)N1C[C@H](C)[C@@H](CN(C)Cc2ccc(Cl)c(Cl)c2)OCCCC[C@H](C)Oc2ccc(NC(=O)Nc3ccccc3)cc2C1=O	i	i	nt	nt	nt	nt	nt
Cc1ccccc1-c1ccc([C@H]2[C@@H](CO)N3CCCCN(C(=O)Nc4ccccc4)C[C@H]23)cc1	i	i	nt	nt	nt	nt	nt
O=C(c1ccc(F)cc1)N1CCCCN2[C@H](CO)[C@@H](c3ccc(-c4ccc(F)cc4)cc3)[C@H]2C1	111	nt	nt	104	i	37	103
O=C(CC1(O)C(=O)N(CCc2ccccc2)c2ccc(Br)cc21)c1ccncc1 (stereo unspecified)	nt	nt	i	nt	nt	nt	nt
COCC(=O)N1[C@H](C#N)[C@H](c2ccc(C#Cc3ccccc3F)cc2)[C@H]1CO	106.5	i	nt	98.5	i	i	?
Cc1ccc(S(=O)(=O)N(C)C[C@@H]2OCCCC[C@H](C)Oc3ccc(NC(=O)C4CCCCC4)cc3C(=O)N([C@H](C)CO)C[C@@H]2C)cc1	i	i	i	nt	nt	nt	nt
CC(C)CC#Cc1ccc2c(c1)O[C@@H](CN(C)C(=O)c1ccccc1)[C@H](C)CN([C@H](C)CO)S2(=O)=O	nt	i	i	nt	nt	nt	nt
COc1ccc(NC(=O)Nc2ccc3c(c2)C(=O)N([C@@H](C)CO)C[C@@H](C)[C@H](CN(C)Cc2ccc(Cl)c(Cl)c2)OCCCC[C@H](C)O3)cc1	97.4	i	i	98.7	102.5	i	i
COC(=O)c1ccc(NC(=O)CSc2ncnc3sc(C)c(C)c23)cc1	nt	nt	i	nt	nt	nt	nt
C[C@H]1CN([C@@H](C)CO)C(=O)c2cc(/C=C/c3ccccc3)cnc2O[C@@H]1CN(C)Cc1ccc2c(c1)OCO2	118	i	i	108	i	i	102
COCC(=O)Nc1ccc2c(c1)C(=O)N(C)[C@H]1CC[C@H](CC(=O)Nc3ccccc3OC)O[C@@H]1CO2	112	nt	nt	?	i	i	i
Cc1ccccc1-c1ccc([C@H]2[C@H]3CN(C(=O)c4cccnc4)CCCCN3[C@H]2CO)cc1	i	i	nt	nt	nt	nt	nt
COc1ccc(S(=O)(=O)Nc2ccc3c(c2)C(=O)N([C@@H](C)CO)C[C@H](C)[C@@H](CN(C)S(=O)(=O)c2ccc(OC)cc2)OCCCC[C@@H](C)O3)cc1	?	i	i	111	i	i	i
C[C@H](CO)N1C[C@H](C)[C@H](CN(C)Cc2ccncc2)Oc2cc(C#CCN(C)C)ccc2S1(=O)=O	i	i	i	nt	nt	nt	nt
C[C@@H]1CCCCO[C@@H](CN(C)CC2CCCCC2)[C@H](C)CN([C@@H](C)CO)C(=O)c2cc(NC(=O)CCC(F)(F)F)ccc2O1	?	i	i	?	i	i	i
C[C@@H]1CN([C@H](C)CO)C(=O)c2cc(NC(=O)Nc3cccc4ccccc34)ccc2O[C@@H]1CN(C)Cc1ccc(C(F)(F)F)cc1	92.0	i	i	96.8	i	47.4	38.2
CC(=O)Nc1ccccc1NC(=O)COc1ccc(Cl)c(C)c1	nt	nt	i	nt	nt	nt	nt
O=C(COc1cc(Cl)c(Cl)cc1Cl)NCc1ccco1	nt	nt	i	nt	nt	nt	nt
COc1ccc(NC(=O)CSC2CC(=O)N(c3ccccc3)C2=O)cc1Cl (stereo unspecified)	nt	nt	i	nt	nt	nt	nt
CN(C)C(=O)[C@H]1[C@H](CO)[C@H]2Cn3c(ccc(C4=CCCCC4)c3=O)[C@H]2N1Cc1ccccn1	+	i	nt	i	i	i	i
O=C(COc1ccc(Cl)cc1)Nc1ccc(O)c(-c2nc3ccccc3o2)c1	nt	nt	i	nt	nt	nt	nt
C[C@@H]1CN([C@H](C)CO)C(=O)c2cc(NC(=O)Cc3ccccc3)ccc2O[C@@H](C)CCCCO[C@H]1CN(C)C(=O)Nc1ccc(F)cc1	i	i	i	nt	nt	nt	nt
SMILES	T cruzi growth-1	KDM4C inh	IDH1 R132H inh	T cruzi growth-2	T cruzi growth-3	3T3 cytotox	3T3 cytotox 2
Cc1cccc(S(=O)(=O)N2CC[C@@H]3[C@H]2c2cc(-c4ccccc4F)ccc2N[C@@H]3CO)c1	i	i	nt	nt	nt	nt	nt
C[C@@H]1CN([C@@H](C)CO)C(=O)c2cc(NS(=O)(=O)c3ccc(Cl)cc3)ccc2O[C@@H](C)CCCCO[C@H]1CN(C)Cc1ccccc1	109	i	i	109	107	i	88
COc1ccc(NC(=O)Nc2ccc3c(c2)C(=O)N([C@H](C)CO)C[C@H](C)[C@H](CN(C)C(=O)Nc2ccc(OC)cc2)OCCCC[C@H](C)O3)cc1	?	i	nt	103	i	i	i
CN1[C@@H]2c3ccc(-c4cccc(F)c4)c(=O)n3C[C@@H]2[C@@H](CO)[C@@H]1C(=O)NC1CCCC1	nt	i	nt	nt	nt	nt	nt
OC[C@H]1[C@H](c2ccc(Br)cc2)[C@@H]2CN(Cc3cncnc3)CCCCN12	110	i	nt	97	i	i	i
CC(C)CC#Cc1ccc2c(c1)O[C@H](CN(C)C(=O)c1ccccc1)[C@H](C)CN([C@H](C)CO)S2(=O)=O	nt	i	i	nt	nt	nt	nt
Cc1c(Cl)cccc1NC(=O)CSc1nc(-c2ccccc2)cs1	nt	nt	i	nt	nt	nt	nt
CC(=O)N(c1ccc2oc3c(c2c1)CCCC3)S(=O)(=O)c1cccc2cccnc12	nt	nt	i	nt	nt	nt	nt
Cc1ccc(-c2nc3ccccc3s2)cc1NC(=O)COc1ccccc1Cl	nt	nt	i	nt	nt	nt	nt
Cc1ccc(S(=O)(=O)N(C)C[C@H]2Oc3ncc(C#CCC(C)C)cc3C(=O)N([C@@H](C)CO)C[C@H]2C)cc1	105	i	i	104	i	i	93
C[C@H](O)C#Cc1ccc2c(c1)O[C@@H](CN(C)Cc1ccccn1)[C@@H](C)CN([C@H](C)CO)S2(=O)=O	i	i	nt	nt	nt	nt	nt
CN1c2ccc(C#Cc3cccnc3)cc2[C@H]2[C@H](CCN2S(=O)(=O)c2ccc(F)cc2)[C@@H]1CO	103.2	i	nt	98.3	i	i	31.3
